Sampled rows, rich in hits. Any-hit rate of the full collection: about 2.9%.
Dynein cargo inh – dynein cargo transport inhibition; 3617.4 mouse cells, GR-EGFP nuclear translocation imaging; test concentration mostly 20 µM; stimulated with dexamethasone, 1 µM; stronger effect = lower value; z-score, hits read low; 220,000 compounds, 0.47% hits; AID 1381;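 active = plate z-score of nuclear minus cytoplasmic receptor signal below a set negative limit, without overly bright fluorescence or cell loss, cut at about -3.5 in these data, passing the limit was not always enough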;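 also: z-score of nuclear minus cytoplasmic ring GR-EGFP intensity difference per well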
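Medium: Induction medium lacking tetracycline, stripped serum | Probe or stimulus: 1.0 µM final dexamethasone stimulus | Schedule: 48 h induction, then 1 h compound, then 30 min agonist, 37 °C | Signal: Automated 10x imaging of fixed Hoechst-stained cells | Evaluation: Per-cell GR-EGFP intensity, nucleus versus surrounding cytoplasmic ring, well-averaged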
MEKK2mut PB1 HTS – signal of MEK5 binding to mutant human MEKK2 PB1 domain. 290,000 compounds, 0.35% hits. percent response, % at 10 µM. bead flow cytometry, Alexa488-MEK5 binding to MEKK2 mutant. AID 1530; in the data active = percent response above about 24%, passing the limit was not always enough
MEKK2wt PB1 HTS – raises or lowers MEK5 binding to wildtype human MEKK2 PB1 domain | Q9Y2U5 | bead flow cytometry, Alexa488-MEK5 binding to MEKK2 WT; actives lie on both sides | binding response (% of control), % at 10 µM | 290,000 compounds, 1.1% hits; in the data active = binding response below about 67% or above about 130%
ATG4B inhibitor – blocks human ATG4B protease cleavage of LC3 substrate. ATG4B cleavage of LC3-PLA2, NBD-HPC fluorescence, 1 h. inhibition, % at 8.33 µM. 340,000 compounds, 0.51% hits; in the data active = inhibition above about 40%
MEKK3 PB1 HTS – MEKK3-MEK5 PB1 interaction, increase or decrease. 290,000 compounds, 1.4% hits. Q99759. bead-based flow cytometry, Alexa488-MEK5 binding to MEKK3; actives lie on both sides; 0 = blocked by unlabeled MEK5, 100 = vehicle. binding response (% of control), % at 10 µM. AID 1529;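 active = binding response more than 3 SD above or below the average of its plate-row segment, actives on both sides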;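 also: Alexa488 bead fluorescence after subtracting the streptavidin-only scavenger bead signal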
Target sequence (Q99759 whole entry, looked up): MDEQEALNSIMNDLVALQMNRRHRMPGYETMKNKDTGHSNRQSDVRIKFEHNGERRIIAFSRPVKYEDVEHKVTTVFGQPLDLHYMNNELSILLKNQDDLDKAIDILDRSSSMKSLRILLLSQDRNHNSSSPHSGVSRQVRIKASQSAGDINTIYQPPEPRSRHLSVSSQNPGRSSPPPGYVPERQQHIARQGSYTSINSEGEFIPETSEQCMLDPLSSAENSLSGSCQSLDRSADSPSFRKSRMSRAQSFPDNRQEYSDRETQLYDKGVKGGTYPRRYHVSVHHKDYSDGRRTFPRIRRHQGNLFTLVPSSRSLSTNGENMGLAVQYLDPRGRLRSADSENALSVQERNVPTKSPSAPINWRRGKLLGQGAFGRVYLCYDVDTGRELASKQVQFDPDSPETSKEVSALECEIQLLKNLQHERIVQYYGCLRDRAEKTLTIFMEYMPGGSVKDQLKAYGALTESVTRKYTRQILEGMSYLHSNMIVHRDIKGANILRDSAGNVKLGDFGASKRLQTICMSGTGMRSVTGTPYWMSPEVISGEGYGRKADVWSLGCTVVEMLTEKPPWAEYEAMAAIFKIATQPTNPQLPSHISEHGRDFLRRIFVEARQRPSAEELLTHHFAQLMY
B2AR ag – agonists of human beta-2 adrenergic receptor inducing internalization. response, % (no concentration beside the values). Am2.2-beta2AR cells, FAP receptor internalization, flow cytometry. 340,000 compounds, 0.43% hits;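 active = response above a set limit, near 3 SD of response in nonfluorescent compounds, cut at about 42% in these data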
MEKK2wt confirm – raises or lowers MEK5 binding to wildtype human MEKK2, retest. shares compounds with MEKK3 PB1 HTS. bead flow cytometry, Alexa488-MEK5 binding to MEKK2 WT; actives lie on both sides. binding response (% of control), % at 10 µM. 5,900 compounds, 2.4% hits; in the data active = binding response below about 16% or above about 210%; inactive = in between
MEKK2mut confirm – signal of MEK5 binding to mutant human MEKK2, retest | 5,900 compounds, 2% hits | percent response, % at 10 µM | shares compounds with MEKK3 PB1 HTS | bead flow cytometry, Alexa488-MEK5 binding to MEKK2 mutant; in the data active = percent response mostly above about 71%, no sharp cut-off; inactive = mostly below about 38%;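 also: higher means compound restores mutant binding toward wildtype level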
MEKK3 confirm – MEKK3-MEK5 PB1 inhibition, single concentration confirmation. shares compounds with MEKK3 PB1 HTS. bead flow cytometry, Alexa488-MEK5 binding to MEKK3; stronger effect = lower value. binding response (% of control), % at 10 µM. 5,900 compounds, 1.8% hits;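 active = binding response below 72% of control, or above a set upper limit, though filed actives all read lower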;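 also: 100% = DMSO only wells and 0% = binding blocked by excess unlabeled MEK5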
* marks the source's active call; other numbers are inactive results; · = no result given; [ ] = another dose, or the depositor's remark.

SMILES	Dynein cargo inh	MEKK2mut PB1 HTS	MEKK2wt PB1 HTS	ATG4B inhibitor	MEKK3 PB1 HTS	B2AR ag	MEKK2wt confirm	MEKK2mut confirm	MEKK3 confirm
CC(C)Cn1c(C(C)C)nc([N+](=O)[O-])c1Sc1ccc(Cl)cn1	-0.0131	3.0	104.0	-1.9	103.0	1.0	·	·	·
ON=C1c2cc(OCCN3CCCCC3)ccc2-c2ccc(OCCN3CCCCC3)cc21	·	31.0*	232.0*	-2.5	117.0	25.3	180.0	48.0	105.0
CCOc1ccccc1-n1c(SCC(=O)N2CCOCC2)nc2ccccc2c1=O	·	-10.0	87.0	4.8	94.0	2.8	·	·	·
Cc1ccc(S(=O)(=O)N[C@H](C(=O)NC2CCC(C)CC2)C(C)C)cc1 (stereo partly drawn)	·	·	·	-2.0	·	9.7	·	·	·
COc1cccc(-n2nc(C(N)=O)c(O)cc2=O)c1	-0.76	-5.0	104.0	10.7	106.0	-5.4	·	·	·
CN1CCN(C(=S)SCC(=O)Nc2nc(-c3ccccc3)c(-c3ccccc3)o2)CC1	0.408	18.0	126.0	0.9	102.0	-8.4	·	·	·
CN(C)CCCN(C(=O)c1cccs1)c1nc(-c2ccccc2)cs1	0.433	5.0	147.0*	2.4	101.0	4.6	138.0	19.0	109.0
Cc1ccc(OCCN2CCN(CC(O)Cn3c4ccccc4c4ccccc43)CC2)cc1 (stereo not drawn)	-0.173	59.0*	239.0*	·	106.0	·	142.0	26.0	106.0
O=C(CCNC(=O)c1ccccc1Cl)Nc1cccc(S(=O)(=O)N2CCOCC2)c1	·	·	·	1.2	·	-1.4	·	·	·
COc1cc(/C=C2\SC(=S)N(CC(=O)Nc3cccnc3)C2=O)cc(OC)c1OC	0.103	-1.0	84.0	-11.8	107.0	4.1	·	·	·
COCCNC(=O)CCSc1nc(-c2ccc(OC)cc2)cc(C(F)(F)F)n1	0.342	2.0	93.0	-11.2	93.0	9.4	·	·	·
COc1ccc(NC(=O)CN2C(=O)CSC(C)C2=O)c(OC)c1 (stereo not drawn)	-0.944	0.0	107.0	-6.9	137.0*	1.4	101.0	1.0	103.0
Cc1cc(CNC(=O)c2cccc(OC3CCN(S(=O)(=O)N(C)C)CC3)c2)on1	·	3.0	98.0	-2.2	100.0	-0.6	·	·	·
CCn1c(/C=C/N(C(C)=O)c2ccccc2)[n+](CC)c2ccc(Cl)cc21	-0.0514	-1.0	104.0	-3.6	109.0	-21.9	·	·	·
CN(CC(=O)Nc1ccc(Cl)c(C(F)(F)F)c1)C(=O)C1CCCO1 (stereo not drawn)	·	·	·	3.3	·	-1.3	·	·	·
O=C(CCc1ccccc1)NNC(=S)Nc1ccc(F)cc1	0.283	-2.0	84.0	3.9	70.0*[inhibitor]	7.8	101.0	-4.0	93.0
COc1cccc(C(=O)N2CCN=C2SC)c1	-0.711	-4.0	76.0	-1.2	58.0*[inhibitor]	1.7	99.0	-5.0	97.0
COc1ccccc1NC(=O)c1ccc(SCC(=O)NCc2ccccc2Cl)c([N+](=O)[O-])c1	-0.438	0.0	103.0	22.6	133.0*	-4.4	95.0	0.0	103.0
CC/C(=C(\c1ccc(O)cc1)c1ccc(OCCN(C)C)cc1)c1ccccc1	·	43.0	180.0*	8.9	78.0	16.8	182.0	39.0	102.0
Cc1c(C(N)=O)sc(N)c1C(=O)OC(C)C	-1.01	8.0	118.0	1.2	122.0*	-10.1	103.0	0.0	106.0
COCCN1CCC(CNCc2cn(-c3cc(C)ccc3C)nc2-c2ccccc2)C1 (stereo not drawn)	-0.356	9.0	163.0*	-1.8	107.0	10.5	173.0	41.0	111.0

Source: PubChem
